Molecules are shown by their SMILES. Numbered stars: 1 amine (or outer) side, 2 acyl side, 3 side chain; on linkers, the order of the positions; unused ones are H or OH. Square brackets hold non-standard residues; d marks the D form. Peptide text beside a SMILES is read from it. * marks the point of attachment. γGlu = O=C(O)[CH](CCC(=O)[*:2])N[*:1]; Phg = N[CH](C(=O)O)c1ccccc1; Bn = c1ccc(C*)cc1

Experiment [1] concerns the target T1, Glutathione S-transferase A1 (Homo sapiens, UniProt P08263).
T1 sequence (P08263 whole entry): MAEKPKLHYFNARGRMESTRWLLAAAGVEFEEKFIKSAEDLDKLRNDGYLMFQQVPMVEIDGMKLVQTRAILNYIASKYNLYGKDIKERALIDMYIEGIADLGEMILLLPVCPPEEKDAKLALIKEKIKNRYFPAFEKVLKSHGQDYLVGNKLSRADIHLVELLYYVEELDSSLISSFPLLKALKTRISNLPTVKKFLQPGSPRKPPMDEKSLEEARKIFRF
Kind of experiment: Inhibitory activity was measured on recombinant human Glutathione-S-transferase A1 enzyme. The procedure, abridged: (§1)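 Enzyme inhibition was measured in the reaction of recombinant human GST isozymes (four isozymes tested) with glutathione and 1-chloro-2,4-dinitrobenzene (CDNB) as the electrophilic substrate. Ki values were determined by a previously published method. The error in each measurement is stated as ±30%.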

Experiment [2] concerns the target T2, Glutathione S-transferase Mu 1 (Homo sapiens, UniProt P09488).
T2 sequence (P09488 whole entry): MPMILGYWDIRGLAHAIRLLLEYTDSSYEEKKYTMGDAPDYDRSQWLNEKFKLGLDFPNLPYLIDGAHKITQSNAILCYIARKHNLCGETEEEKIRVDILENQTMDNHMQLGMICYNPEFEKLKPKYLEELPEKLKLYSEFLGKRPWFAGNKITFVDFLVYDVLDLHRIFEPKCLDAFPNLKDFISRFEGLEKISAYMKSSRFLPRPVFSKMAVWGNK
Kind of experiment: Inhibitory activity was measured on recombinant human Glutathione S-transferase Mu 1. In short, it runs like this:
as §1

Experiment [3] addresses T3, Glutathione S-transferase Mu 2 (Homo sapiens, UniProt P28161).
T3 sequence (P28161 whole entry): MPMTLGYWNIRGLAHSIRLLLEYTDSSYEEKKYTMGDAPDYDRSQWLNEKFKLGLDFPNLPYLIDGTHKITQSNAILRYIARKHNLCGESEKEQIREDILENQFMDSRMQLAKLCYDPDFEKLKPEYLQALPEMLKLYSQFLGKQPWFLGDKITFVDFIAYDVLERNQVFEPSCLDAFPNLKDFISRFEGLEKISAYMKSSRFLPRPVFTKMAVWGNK
The experiment in a line: Inhibitory activity was measured on recombinant human Glutathione S-transferase Mu 2. The procedure, abridged: as §1

The target in experiment [4] is Glutathione S-transferase P (Homo sapiens, UniProt P09211). The experiment in a line: Inhibitory activity was measured on recombinant human Glutathione S-transferase P. The procedure, abridged: as §1
Experiment [5] has as its target T2, Glutathione S-transferase Mu 1. The experiment in a line: Inhibitory activity was measured on recombinant human Glutathione-S-transferase M1a enzyme. In short, it runs like this: as §1

Sequence of Glutathione S-transferase P (P09211 whole entry): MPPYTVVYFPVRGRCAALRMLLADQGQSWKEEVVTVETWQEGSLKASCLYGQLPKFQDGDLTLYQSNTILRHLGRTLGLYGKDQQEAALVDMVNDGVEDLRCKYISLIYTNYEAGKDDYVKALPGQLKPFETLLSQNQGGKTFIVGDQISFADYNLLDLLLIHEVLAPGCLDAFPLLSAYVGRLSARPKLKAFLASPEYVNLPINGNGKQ

A word on the Ki: it is a measure of affinity in units of concentration, obtained from inhibition or displacement. For `Cc1ccc(CSCC(NC(=O)CCC(N)C(=O)O)C(=O)NCCC(=O)O)cc1` (configuration not stated), the inhibitory constant (Ki) in experiment [1] was 43 µM; in experiment [2] it was 2.1 µM; in experiment [3] it was 20 µM; in experiment [4], 40 µM.

With `NC(CCC(=O)NC(CSCc1ccc(Cl)cc1)C(=O)NC(C(=O)O)c1ccccc1)C(=O)O` (configuration not stated), the Ki in experiment [1] was found to be 14.7 µM; in experiment [5], 15.1 µM; in experiment [3] it was 48.3 µM; in experiment [4] it was 0.12 µM.

With `CCCCCCSCC(NC(=O)CCC(N)C(=O)O)C(=O)NCC(=O)O` (configuration not stated), the Ki in experiment [1] stood at 0.84 µM; in experiment [2], 2 µM; in experiment [3], 36 µM.

Consider `NC(CCC(=O)NC(CSCc1ccccc1)C(=O)NCCC(=O)O)C(=O)O` (configuration not stated), for which the Ki in experiment [1] was found to be 360 µM; in experiment [2], 22 µM; in experiment [3], 26 µM; in experiment [4], 710 µM.

`CCCCCCSCC(NC(=O)CCC(N)C(=O)O)C(=O)NC(C(=O)O)c1ccccc1` (configuration not stated): the Ki in experiment [1] came to 5.8 µM; in experiment [2], 41 µM; in experiment [3], 97 µM; in experiment [4], 0.85 µM.

For the molecule `CCCCCCSCC(NC(=O)CCC(N)C(=O)O)C(=O)NCCC(=O)O` (configuration not stated), the Ki in experiment [1] turned out to be 43 µM; in experiment [2], 11 µM; in experiment [3], 42 µM; in experiment [4], 550 µM.

For the molecule `NC(CCC(=O)NC(CSCc1ccccc1)C(=O)NC(C(=O)O)c1ccccc1)C(=O)O` (configuration not stated) (γGlu-Cys(Bn)-[Phg]-OH; configuration not given here), the Ki in experiment [1] amounted to 24.3 µM; in experiment [2], 57.8 µM; in experiment [3] it was 184 µM; in experiment [4], 0.42 µM.

The record behind these values is ChEMBL document CHEMBL1127736, “Isozyme-specific glutathione-S-transferase inhibitors: design and synthesis” (J Med Chem, 1994).
